14-3-3 Bad PPI = disrupts binding of bovine 14-3-3 zeta to phospho-Bad peptide | P63103 | TR-FRET 14-3-3zeta/Dy647-pBad peptide displacement, 1 h | inhibition, % at 21.7 µM | actives 0.71% (n = 220,000) | AID 781;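 active = inhibition above about 70%, limit read from the data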;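 also: 0% = full 14-3-3 plus peptide FRET controls and 100% = background without 14-3-3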
Target sequence (P63103 whole entry, looked up): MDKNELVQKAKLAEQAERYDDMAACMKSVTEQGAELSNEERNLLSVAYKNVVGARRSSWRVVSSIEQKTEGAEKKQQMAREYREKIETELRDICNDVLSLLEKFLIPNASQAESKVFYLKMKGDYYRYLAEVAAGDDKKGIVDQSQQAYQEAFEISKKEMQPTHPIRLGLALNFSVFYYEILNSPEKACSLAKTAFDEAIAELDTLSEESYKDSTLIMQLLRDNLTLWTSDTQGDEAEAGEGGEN
p47phox inh = inhibitors of human p47phox binding; AID 1274; actives 0.53% (n = 220,000); p47phox/p22phox peptide binding, fluorescence polarization, 2 h; inhibition, % at 24.7 µM;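 also: 0% = p47phox with labelled peptide and 100% = labelled peptide alone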
EBV gp42 inh = blocks Epstein-Barr virus glycoprotein 42 binding | inhibition, % (tested at 21.74 µM) | Fluorescence polarization binding assay, mP read-out | actives 0.42% (n = 220,000) | Q1HVG2; in the data active = inhibition above about 50%
eIF4E 4G PPI = eIF4E/eIF4G interaction inhibition in translation initiation; TR-FRET eIF4E-eIF4GI(517-606) binding, 2 h; inhibition, % at 21.7 µM; actives 0.37% (n = 220,000); AID 782;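 also: 0% = full FRET control wells and 100% = background wells lacking eIF4GI fragment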
WT yeast gro inh = growth inhibition of WT yeast, mitochondrial fusion screen. mitochondrial fusion phenotypic screen, WT strain. inhibition, % at 10 µM. actives 2.1% (n = 190,000). AID 1362; in the data active = inhibition above about 58%; tested in S. cerevisiae
RBBP9 inhibitor = inhibitors of human serine hydrolase RBBP9; recombinant RBBP9, FP-Rh probe fluorescence polarization; inhibition, % at 7.94 µM; actives 0.2% (n = 220,000); AID 1515;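 active = inhibition above the campaign mean of all tested compounds plus 3 SD, cut at about 14% in these data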;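 also: plate controls were DMSO wells with RBBP9 for no effect and wells lacking RBBP9 protein for full effect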
Target sequence (O75884 whole entry, looked up): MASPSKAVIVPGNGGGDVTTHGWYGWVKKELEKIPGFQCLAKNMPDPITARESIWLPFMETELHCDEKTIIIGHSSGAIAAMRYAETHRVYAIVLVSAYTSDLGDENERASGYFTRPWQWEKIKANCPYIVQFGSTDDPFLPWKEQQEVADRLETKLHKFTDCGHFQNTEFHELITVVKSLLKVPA
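Measured by: FP readout at 525/598 nm; material: recombinant human RBBP9; also added: Serine-hydrolase probe FP-Rh, 375 nM pre-mixing; medium: Tris buffer pH 8.0, NaCl, Pluronic; replication: one well per compound; doses: one concentration, 7.94 µM nominal, 0.794% DMSO; timing: preincubation 30 min plus labeling 45 min at 25 °C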
An asterisk follows results filed as active; nt = not tested or not shown; + = active, no number. Only some compounds are listed: those with a hit (about 3.7% of all), similar ones and a draw of the others.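 The calls were made as follows, unless noted: active = inhibition above about 30% (limit read from the data); inactive = the rest.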

SMILES | 14-3-3 Bad PPI | p47phox inh | EBV gp42 inh | eIF4E 4G PPI | WT yeast gro inh | RBBP9 inhibitor
NC(=S)N/N=C/c1ccccc1OCCSc1ccc(Cl)cc1 | -12 | 9 | 2 | -1 | 64* | -16
COc1ccc(C2NCCc3c2[nH]c2ccccc32)cc1CSc1nc2ccccc2s1 (configuration not stated) | 69 | 58* | -18 | 18 | 80 | 2
C/C(=N/Nc1nc(-c2ccccc2)cc(-c2ccc(F)cc2)n1)c1cccc(N)c1 | 8 | -29 | 7 | -2 | 68* | -10
Cc1ncsc1C(=O)N1N=C2/C(=C/c3ccccc3)CCCC2C1c1ccccc1 (configuration not stated) | -2 | -4 | -4 | -13 | 71* | -13
CN(C)Cc1nc2ccccc2c(=O)n1Cc1nc(-c2cccc([N+](=O)[O-])c2)cs1 | 98* | 2 | 13 | 0 | 13 | -4
CCN(CCCNC(=O)c1ccc(N2CCCC2=O)cc1)c1cccc(C)c1 | 80* | -9 | -10 | 4 | 3 | -3
CCOc1cc(N2CCOCC2)c(OCC)cc1NC(=O)CSc1ncn[nH]1 | 9 | 26 | -1 | 4 | 0 | 0
CN(C)S(=O)(=O)c1ccc(C(=O)Nc2nnc(-c3ccc4c(c3)CCCC4)o2)cc1 | 2 | 0 | 2 | 1 | 68* | -4
COc1cccc(OC)c1C(=O)NC(C)C12CC3CC(CC(C3)C1)C2 (configuration not stated) | 10 | 4 | -6 | 4 | 62* | -2
COC(=O)N/N=C/c1cn(Cc2c(Cl)cccc2Cl)c2ccccc12 | 8 | -11 | -4 | 0 | 63* | -5
CSc1nc(N(C)CCO)c2sc3nc(-c4ccco4)c4c(c3c2n1)CCC4 | 9 | -21 | 87* | 26 | -1 | -5
Cc1nc2ccc(NC(=O)COc3cccc(F)c3)cc2s1 | -3 | -19 | -4 | 2 | 51 | -1
Nc1csnc1C(=O)O | 78* | -8 | -14 | 10 | -10 | -1
CCOC(=O)Cn1nc(C)cc1NC(=O)c1cccnc1 | -12 | 3 | -16 | -2 | -2 | -2
CC#CCN(CC#CC)S(=O)(=O)c1ccc(S(=O)(=O)N2CCOCC2)cc1 | nt | 194* | -24 | nt | nt | -5
CCCC(CCC)=NNC(=O)CN(Cc1ccccc1)S(=O)(=O)c1ccccc1 | -17 | -9 | 5 | 1 | -20 | -10
O=[N+]([O-])c1cccc(-c2cn3nc(-c4ccccc4)c(-c4ccccc4)nc3n2)c1 | -4 | -17 | 72* | 0 | nt | -16
CC(=O)N(C1=C(O)c2ccccc2C(=O)C1=O)C1CCCCC1 | 59 | -12 | 2 | 2 | 4 | -5
N=C1C(c2ccccc2)=C(O)CN1c1cccc(S(=O)(=O)N2CCCCC2)c1 | 1 | -5 | -6 | 3 | nt | 2
CN(C)c1ccc(/C=N/NC(=O)c2ccc3nc[nH]c3c2)cc1 | 0 | 2 | -9 | 11 | nt | -7
CC(=O)C1=C(O)C(=O)N(C)C1c1ccccc1[N+](=O)[O-] (configuration not stated) | -12 | 1 | 17 | 1 | nt | -12
CCCSc1nc(-n2ncc(C#N)c2N)c2c3c(sc2n1)CCC(C)C3 (configuration not stated) | 0 | -14 | -21 | -20 | 64* | -4
Clc1ccc(C2=NNC(=NCc3ccc4c(c3)OCO4)SC2)cc1 | 21 | -12 | -8 | -4 | 61* | -1
CCOc1cc(N2CCOCC2)c(OCC)cc1NCC(=O)N1CCN(Cc2ccccc2)CC1 | 23 | -13 | -23 | 3 | nt | 13
COc1ccc(-c2cc3nc(-c4ccccc4)cc(N4CCCC(O)C4)n3n2)cc1 (configuration not stated) | -1 | -16 | -12 | 3 | 68* | -9
SMILES | 14-3-3 Bad PPI | p47phox inh | EBV gp42 inh | eIF4E 4G PPI | WT yeast gro inh | RBBP9 inhibitor
O=C(C1COc2ccccc2O1)N1CCN(c2ccc(F)cc2)CC1 (configuration not stated) | -6 | -11 | -11 | 1 | 16 | -12
COc1ccc(NC(=S)NCc2cccs2)cc1 | -7 | -1 | -16 | 6 | 3 | -1
Cc1cccc(N2CCN(C(=O)COc3ccc4c(c3)CCC4)CC2)c1C | -3 | -8 | -2 | 3 | 73* | -1
CCCCc1ccc(NC(=O)C(=O)NCCN2CCN(Cc3ccc([N+](=O)[O-])cc3)CC2)cc1 | 2 | 2 | 2 | 4 | 18 | -7
c1ccc(-c2nccc(-c3ccc4c(c3)OCO4)n2)cc1 | 4 | -23 | 9 | 2 | 34 | -2
CC(C)C(=O)Nc1cc(S(=O)(=O)Nc2ccc(Cl)cc2)ccc1Cl | 6 | 1 | 3 | 3 | 74* | -4
COc1ccc2cc3c(N)c(C(=O)NCc4ccco4)sc3nc2c1 | 10 | -23 | 21 | 1 | 5 | -6
COc1ccc(/C=N/Nc2nc(-c3cccc(S(=O)(=O)N4CCCC4)c3)cs2)cc1OC | -1 | -11 | 0 | -5 | 9 | -5
CCNC(=S)N1CCN(C(c2ccccc2)c2ccccc2)CC1 | -6 | -11 | -19 | 2 | 51 | -5
CCN1CCN(CC(=O)N2N=C(c3ccc(OC)cc3)CC2c2ccc(OC)cc2)C(=O)C1=O (configuration not stated) | -5 | 6 | 6 | -3 | 2 | -7
c1ccc(-c2nccc(-c3ccc(-n4cnc5ccccc54)cc3)n2)cc1 | 96* | 46* | -81 | -4 | 9 | -12
Cc1nc(NC(=O)c2ccccc2)sc1-c1csc(Nc2cccc(Cl)c2)n1 | 86* | -24 | 12 | 23 | 26 | 2
CC(NC(=O)COC(=O)C1CSC2(C)CCC(=O)N12)C12CC3CC(CC(C3)C1)C2 (configuration not stated) | -9 | -3 | -21 | 0 | 10 | -7
CCCC(c1nnnn1CCOC)N1CCN(C(=O)c2ccco2)CC1 (configuration not stated) | 81* | -4 | -15 | -1 | -20 | -4
Cc1ccc(S(=O)(=O)Nc2nc3ccccc3nc2Nc2cccc(S(=O)(=O)N3CCCC3)c2)cc1 | 2 | -5 | 56* | 4 | 2 | -9
CCN(CC)c1ccc2cc(C(C)=O)c(=O)oc2c1 | 5 | -18 | -198 | 0 | -2 | -11
COc1cc(C(=O)Nc2cc(-c3nc4cc(C)ccc4o3)ccc2C)cc(OC)c1OC | 79* | -52 | -11 | -2 | 4 | -3
CCN(CC)CCCN1C(=O)C(=O)/C(=C(/O)c2cc(C)ccc2C)C1c1cccnc1 (configuration not stated) | -13 | -2 | -6 | -5 | 8 | -5
C=CCn1c(SCC(=O)NC2CCS(=O)(=O)C2)nnc1-c1cc2c(s1)CCC(CC)C2 (configuration not stated) | 7 | 6 | 2 | 0 | -9 | -4
CC(=O)c1ccc(NC(=O)C2C3C=CC(C3=C(c3ccccc3)c3ccccc3)C2C(=O)O)cc1 (configuration not stated) | -5 | -8 | 6 | 10 | -9 | -8
CCC(SC1=NCCS1)C(=O)Nc1ccc(S(N)(=O)=O)cc1 (configuration not stated) | -14 | -10 | -1 | 14 | -15 | -9
